An excerpt weighted towards active compounds, which were near 3.1% of everything screened.
KCNK9 inh – KCNK9 potassium channel inhibitors, primary screen, HEK293 cells, thallium flux; Potassium channel subfamily K member 9 (Homo sapiens), Q9NPC2; FluxOR thallium flux fluorescence; hits give low values; B-score at 10 µM; 310,000 compounds, 1.2% hits; AID 488922, 2010;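 active = ratio B-score over 3 SD below the library mean, with starting fluorescence within 5 SD of its mean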;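 also: negative B-score means less thallium flux so channel inhibition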
KCNK3 inh – human KCNK3 channel inhibitors, primary screen, CHO cells, FluxOR thallium flux, B-score | 340,000 compounds, 0.84% hits | FluxOR fluorescence; hits give low values | B-score at 10 µM | AID 602410, 2012;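 active = B-score under library mean minus 4 SD, starting fluorescence ratio at most library mean plus 5 SD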;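 also: more negative B-score means stronger inhibition of thallium flux through KCNK3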
KCNQ1 act – potentiators or activators of KCNQ1 channel, primary screen, cell-based, thallium flux, high-throughput; Potassium voltage-gated channel subfamily KQT member 1 (Homo sapiens), P51787; CHO-K1 KCNQ1, thallium flux FluxOR fluorescence; hits give high values; B-score at 10 µM; 310,000 compounds, 0.35% hits; AID 2648, 2010;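 active = fluorescence ratio B-score, a plate-corrected score, at least three library SD, with initial intensity B-score within 5 SD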
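Doses: Single concentration per compound, DMSO matched to controls | Test system: KCNQ1-transfected CHO-K1 cells | Timing: 90 min dye loading and 20 min compound exposure, both at room temperature | Measured by: Kinetic FluxOR thallium fluorescence, 10-s 1-Hz baseline, 110-s post-stimulus read | Medium: Assay buffer with matched DMSO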
hERG rescue – hERG rescue from dofetilide block, primary screen, cell-based, CHO-hERG, FluxOR thallium flux, dofetilide IC70; dofetilide IC70 present; Voltage-gated inwardly rectifying potassium channel KCNH2 (Homo sapiens), Q12809; activation (rescue from dofetilide block), less the hit threshold, % at 10 µM; 310,000 compounds, 0.51% hits;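 active = activation above the mean of controls blocked by dofetilide plus 5 SD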;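 also: thallium influx through hERG after potassium depolarization seen as dye fluorescence rise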
Target sequence (Q12809 whole entry, looked up): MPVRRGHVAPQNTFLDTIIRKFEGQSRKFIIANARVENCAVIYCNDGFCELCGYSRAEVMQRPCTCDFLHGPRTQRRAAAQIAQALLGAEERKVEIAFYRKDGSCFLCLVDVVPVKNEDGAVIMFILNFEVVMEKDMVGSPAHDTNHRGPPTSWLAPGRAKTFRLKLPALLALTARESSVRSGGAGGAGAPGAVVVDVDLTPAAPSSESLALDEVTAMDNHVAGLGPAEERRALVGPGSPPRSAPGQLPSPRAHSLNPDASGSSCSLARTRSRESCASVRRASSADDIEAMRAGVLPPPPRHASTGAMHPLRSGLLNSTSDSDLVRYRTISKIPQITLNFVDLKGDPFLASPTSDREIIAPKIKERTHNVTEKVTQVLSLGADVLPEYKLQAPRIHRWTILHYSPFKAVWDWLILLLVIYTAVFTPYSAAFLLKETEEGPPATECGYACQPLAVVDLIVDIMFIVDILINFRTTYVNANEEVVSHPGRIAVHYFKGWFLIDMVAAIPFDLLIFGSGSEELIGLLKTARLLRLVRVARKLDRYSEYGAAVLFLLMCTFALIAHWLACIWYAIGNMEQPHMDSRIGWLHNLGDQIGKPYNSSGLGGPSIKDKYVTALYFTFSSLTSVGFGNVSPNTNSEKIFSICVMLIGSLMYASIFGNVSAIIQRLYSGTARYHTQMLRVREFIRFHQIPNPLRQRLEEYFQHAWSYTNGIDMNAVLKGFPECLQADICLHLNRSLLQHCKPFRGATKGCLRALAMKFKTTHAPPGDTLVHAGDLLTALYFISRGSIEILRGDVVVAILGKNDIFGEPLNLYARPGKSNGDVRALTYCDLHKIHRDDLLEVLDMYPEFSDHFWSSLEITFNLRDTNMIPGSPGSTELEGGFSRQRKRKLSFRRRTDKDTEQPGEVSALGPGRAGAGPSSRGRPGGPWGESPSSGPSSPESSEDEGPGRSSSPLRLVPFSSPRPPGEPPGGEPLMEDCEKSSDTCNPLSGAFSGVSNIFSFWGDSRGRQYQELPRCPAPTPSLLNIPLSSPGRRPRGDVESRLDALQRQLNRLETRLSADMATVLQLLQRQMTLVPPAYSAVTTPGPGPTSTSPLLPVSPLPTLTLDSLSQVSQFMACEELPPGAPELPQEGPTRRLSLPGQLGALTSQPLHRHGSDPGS
KCNQ1 inh – inhibitors of human KCNQ1 channel, primary screen, cell-based, thallium flux, high-throughput. 310,000 compounds, 1.3% hits. AID 2642, 2010. B-score at 10 µM. CHO-K1 KCNQ1, FluxOR thallium flux fluorescence; hits give high values. Potassium voltage-gated channel subfamily KQT member 1 (Homo sapiens), P51787;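 active = compounds whose thallium flux B-score, printed positive for inhibition, exceeds three library SD while starting fluorescence stays within three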;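 also: channel opened by potassium depolarization with thallium stimulus after 20 min compound exposure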
KCNK9 inh conf – KCNK9 potassium channel inhibitors, confirmation, HEK293 cells, thallium flux, duplicate; shares compounds with KCNK9 inh; FluxOR thallium flux fluorescence; inhibition, % at 10 µM; 4,900 compounds, 43% hits; AID 492992, 2010;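 active = thallium signal inhibited by more than 5 SD of the compound-free buffer control wells, on both duplicate plates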;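 also: 0% = assay buffer control wells without compound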
Kir2-1 spec – mouse Kir2.1 channel inhibition, confirmation, selectivity assay for KCNK9 modulator project, cell-based, HEK293, thallium flux | shares compounds with KCNK9 inh | Kir2.1 cells, FluxOR thallium flux fluorescence | inhibition, % at 10 µM | 4,900 compounds, 4% hits | AID 492993, 2010;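 active = thallium signal drop more than 5 SD beyond the mean of the no-compound control wells, seen in both duplicate plates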;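 also: signal is fluorescence rise after thallium addition divided by baseline fluorescence; plate controls were assay buffer only for no effect and full block by chlorpromazine control for full effect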
HEK293 Tl ctr – thallium flux in non-induced HEK293 cells, confirmation, counter-screen for KCNK9 inhibitor project, cell-based, second counter screen, non-induced KCNK9-HEK293; shares compounds with KCNK9 inh; FluxOR thallium flux; inhibition, % at 10 µM; 4,900 compounds, 40% hits; AID 492997, 2010;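 active = thallium signal drop beyond 5 SD of the untreated control mean, on both duplicate plates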;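 also: plate controls were buffer only IC0 wells for no effect and SID17386958 at its maximal inhibitory level for full effect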
* = called active by the depositor; i = inactive; / = no result given.

SMILES | KCNK9 inh | KCNK3 inh | KCNQ1 act | hERG rescue | KCNQ1 inh | KCNK9 inh conf | Kir2-1 spec | HEK293 Tl ctr
CCCCCCCCC[n+]1cccc2c3ccccc3ccc21 | -17* | i | i | -32 | i | 70%* | 90%* | 30%*
COc1ccc(C(=O)/C=C/NCc2ccc(C)cc2)cc1 | i | i | i | -7 | i | i | i | i
COc1cccc(C(C(=O)NC(C)(C)C)N(CCc2ccccc2)C(=O)CCC(=O)Nc2cc(C)on2)c1OC (stereo unspecified) | i | i | i | -5 | i | / | / | /
COC(=O)[C@]1(C)N[C@H](CN(C)C(=O)c2ccc(F)cc2)[C@@H]2C(=O)N(C)C(=O)[C@@H]21 | / | i | / | / | / | / | / | /
Cc1ccc(C(=O)c2no[n+]([O-])c2C(=O)c2ccc(C)cc2)cc1 | i | i | i | -26 | i | / | / | /
O=C(c1ccco1)N1CCN(C2CC(=O)N(c3ccc(C(F)(F)F)cc3)C2=O)CC1 (stereo unspecified) | i | i | i | -4 | i | / | / | /
CN(C)S(=O)(=O)c1ccc(NC(=O)c2ccc(Br)o2)cc1 | i | i | i | -13 | i | / | / | /
O=C(COC(=O)c1ccc[nH]c1=O)Nc1cc(S(=O)(=O)N2CCCCCC2)ccc1Cl | / | i | / | / | / | / | / | /
NC1=NC(=O)C(c2ccccc2)C(=O)N1 (stereo unspecified) | / | i | / | / | / | / | / | /
COc1ccc(CN2CCC(CO)(Cc3ccccc3C(F)(F)F)CC2)c(F)c1 | i | i | i | -15 | i | i | i | i
O=C(c1ccccc1)c1ccccc1NC(=O)C1CCCN1Cc1ccccc1 (stereo unspecified) | -9.5* | i | i | -11 | i | 58%* | i | 38%*
S=C(NC1CCCCC1)N1CCOCCOCCN(C(=S)NC2CCCCC2)CCOCCOCC1 | -12* | i | i | -2 | i | 50%* | i | 33%*
CCn1c(C)nc2cc(C(=O)NNC(=O)c3ccc(C)cc3)ccc21 | / | i | / | / | / | / | / | /
CCOc1ccccc1N1CCN(C(=O)c2ccc3nc(N)sc3c2)CC1 | / | i | / | / | / | / | / | /
COc1ccc(OC)c(C(=O)CSc2nccc(-c3ccc(Br)cc3)n2)c1 | -9.4* | i | i | -6 | i | i | i | 28%*
CC(C)(C)c1ccc(C(=S)N2CCN(c3ccccc3)CC2)cc1 | i | i | i | -8 | 6* | i | i | i
Cc1ccc(Cn2c(SCC(=O)N3CC(=O)Nc4ccccc43)nc3ccccc3c2=O)cc1 | i | i | i | -2 | i | i | i | i
Cc1ccccc1N(CC(=O)NC1CCCC1)C(=O)c1oc(C(C)(C)C)cc1C | i | i | i | -9 | i | / | / | /
O=S(=O)(N/N=C/c1ccc(Cl)cc1)c1ccc(Cc2ncc(C(F)(F)F)cc2Cl)s1 | i | -9.3* | i | -17 | 10* | i | i | i
O=C(COC(=O)C1CC(=O)N(Cc2ccccc2)C1)c1ccc(Br)cc1 (stereo unspecified) | i | i | i | -9 | i | / | / | /
CCn1c(C)nc2cc(C(=O)NNC(=O)[C@@H](NC(=O)c3cc(OC)cc(OC)c3)C(C)C)ccc21 | / | i | / | / | / | / | / | /
NNc1nnc2c3cc(F)ccc3n(CCc3ccccc3)c2n1 | i | i | i | -6 | i | / | / | /
COc1ccc(C)cc1NC(=O)CSc1nc2ccccc2nc1N1CCCC1 | i | i | i | -12 | i | / | / | /
CCCC[C@@H]1C[C@H]1[C@@H](NC(=O)c1cccs1)c1ccc(Cl)cc1 | -11* | / | i | -23 | 10* | 52%* | i | 50%*
COCCn1cnnc1SCC(=O)Nc1ccc(N2CCCCC2)cc1 | / | i | / | / | / | / | / | /
SMILES | KCNK9 inh | KCNK3 inh | KCNQ1 act | hERG rescue | KCNQ1 inh | KCNK9 inh conf | Kir2-1 spec | HEK293 Tl ctr
O=C(Nc1cc(Sc2nc3ccccc3s2)cc([N+](=O)[O-])c1)c1ccccc1F | -9* | i | i | -20 | i | 32%* | i | 30%*
CCCCCOc1ccc(C(=O)CCC(=O)NC(C)c2ccc(S(N)(=O)=O)cc2)cc1 (stereo unspecified) | / | i | / | / | / | / | / | /
CCn1cc(CCCC(=O)NCc2cccc(OC)c2)c2ccccc21 | i | i | i | -6 | i | i | i | i
CCOC(=O)Cc1csc(NC(=O)CCCC(=O)O)n1 | i | i | i | -6 | i | / | / | /
CCC(=O)n1nc(NCc2ccccc2OC)nc1NCc1ccccc1OC | i | i | i | -12 | 8* | i | i | i
Cc1cccc(N=Cc2cc(Br)cc(Cl)c2O)c1 | i | i | i | 4 | i | / | / | /
CSCCC(NS(=O)(=O)c1ccccc1)C(=O)Nc1nccs1 (stereo unspecified) | / | i | / | / | / | / | / | /
Cn1nnnc1SCC(=O)NCCc1ccc(Cl)cc1 | i | i | i | -6 | i | / | / | /
CC(C)(C)C1=NN(c2ccc([N+](=O)[O-])cc2)C(c2ccccc2)C1 (stereo unspecified) | -8.8* | i | i | -2 | 9* | 44%* | i | 48%*
COc1nc(SC)nc(Cl)c1Cc1ccc(OC(C)C)cc1 | i | i | i | -7 | i | i | i | 26%*
Cc1ccc(CSCCNC(=O)CN(c2cc(C)ccc2C)S(C)(=O)=O)cc1 | i | i | i | -15 | i | i | i | i
Cc1nn(C2CCS(=O)(=O)C2)c(Cl)c1/C=C/C(=O)OCC(=O)Nc1ccc2c(c1)OCO2 (stereo unspecified) | i | i | i | -4 | i | / | / | /
CC1=NN(C(=O)COc2ccc(C)c(C)c2)C(O)(c2ccc(Cl)cc2)C1 (stereo unspecified) | -14* | i | i | -5 | i | 50%* | i | 35%*
O=C(Nc1nccs1)C1CCN(S(=O)(=O)c2c(Cl)cccc2Cl)CC1 | -16* | i | i | -8 | i | i | i | i
CC/C(C)=N\Nc1nc(-c2cc3cc(OC)ccc3oc2=O)cs1 | i | i | i | -9 | i | i | i | i

Screening results deposited in PubChem BioAssay by Johns Hopkins Ion Channel Center.
